Bioassay records as filed in PubChem BioAssay.
SR-BI DiI-HDL act: activators of SR-BI mediated HDL lipid uptake; CHO ldlA[mSR-BI] cells, DiI-HDL uptake fluorescence, 3 h; 100 = double the neutral-control signal; activation, % at 12.5 µM; actives 0.096% (n = 320,000); AID 504775;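 active = mean replicate activation of at least 60% and every replicate at or above 60%; inconclusive = mean or all-replicate condition met, but not both; inactive = mean below 60% and not all replicates reaching 60%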
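Test system: SR-BI-overexpressing, LDLR-lacking CHO cells; Also added: labelled HDL, 10 µg/mL; Measured by: bottom-read cell fluorescence after medium removal, ex 550/em 595 nm; Timing: 3 h uptake period with compound, 37 °C; Buffer or medium: F12, 0.5% BSA, 25 mM HEPES; Doses: single compound concentration, delivered by pin transfer.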
SR-BI HDL uptake: blocks mouse SR-BI lipid uptake from DiI-HDL. Q61009. ldlA[mSR-BI] CHO cells, DiI-HDL uptake fluorescence, 3 h. inhibition, % at 12.5 µM. actives 0.96% (n = 320,000);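 active = mean replicate inhibition of at least 70% and a set share of replicates each scoring 70 or more; inconclusive = meets just one of the two criteria; inactive = fails both criteria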
Target sequence (Q61009 whole entry, looked up): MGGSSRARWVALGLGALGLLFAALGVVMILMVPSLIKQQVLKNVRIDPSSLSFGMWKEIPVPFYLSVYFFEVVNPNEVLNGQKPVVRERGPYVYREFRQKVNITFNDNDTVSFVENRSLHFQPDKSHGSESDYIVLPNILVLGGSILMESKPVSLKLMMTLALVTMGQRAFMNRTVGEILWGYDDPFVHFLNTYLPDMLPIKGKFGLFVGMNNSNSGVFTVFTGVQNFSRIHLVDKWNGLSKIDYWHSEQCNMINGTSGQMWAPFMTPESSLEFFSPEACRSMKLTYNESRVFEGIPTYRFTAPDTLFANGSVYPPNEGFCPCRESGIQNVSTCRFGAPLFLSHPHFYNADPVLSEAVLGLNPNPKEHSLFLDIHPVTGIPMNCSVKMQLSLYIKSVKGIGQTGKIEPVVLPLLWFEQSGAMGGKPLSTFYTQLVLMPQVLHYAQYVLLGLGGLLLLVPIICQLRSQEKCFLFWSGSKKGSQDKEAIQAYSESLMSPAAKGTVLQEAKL
CDK5 p35 inh: blocks human CDK5/p35 kinase activity | inhibition, % at 10 µM | Q00535+Q15078 | Recombinant CDK5/p35, ADP-Glo luminescence, 60 min | AID 488839 | actives 0.01% (n = 330,000);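 active = highest replicate inhibition of at least 50% and at least 75% of replicates reaching 50%; inconclusive = only one of the two criteria met; inactive = both criteria failed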
dFosB act-1: mouse delta FosB homodimer activation; purified delta FosB, TAMRA-CDK5 oligo fluorescence polarization; percent of positive-control signal above neutral wells; activation, % at 25 µM; actives 0.99% (n = 340,000); AID 493131;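 active = mean activation above about 17%, with every replicate also reaching it, limit read from the data, passing the limit was not always enough; inconclusive = only one of the two conditions met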
dFosB act-2: delta FosB (mouse) homodimer activation. shares compounds with dFosB act-1. purified delta FosB, TAMRA-CDK5 oligo fluorescence polarization; normalised: neutral wells 0, positive control 100. activation, % at 24.9 µM. 2,400 tested, under 10 active. AID 588690;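 active = highest replicate activation at or above 34% and every replicate reaching that threshold; inconclusive = meets only one of the two criteria; inactive = meets neither criterion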;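 also: higher polarization means more probe DNA bound by delta FosB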
Numbers stand for hits. This is a sample that favours compounds with a hit; in the whole collection about 2% have one here.

Screening CCN(c1ccccc1C(=O)O)S(=O)(=O)c1cccc2nsnc12 returned SR-BI DiI-HDL act inactive, SR-BI HDL uptake inactive, CDK5 p35 inh inactive and dFosB act-1 inactive.
Cn1c(O)c(/C=C2\C=Nc3ccccc32)sc1=Nc1ccc(C(=O)O)cc1 was read as SR-BI DiI-HDL act inactive, SR-BI HDL uptake inactive, CDK5 p35 inh inactive and dFosB act-1 inactive.
`CCN(C(=O)COC(=O)CCc1ccccc1OC)c1c(N)n(Cc2ccccc2)c(=O)[nH]c1=O` gave SR-BI DiI-HDL act inactive, SR-BI HDL uptake inactive, CDK5 p35 inh inactive, dFosB act-1 28 and dFosB act-2 inactive.
Cc1ccc(C)c(OCc2cc(C(=O)NC3CCN(Cc4ccccc4)CC3)no2)c1 was read as SR-BI DiI-HDL act inactive, SR-BI HDL uptake inactive, dFosB act-1 22 and dFosB act-2 inactive.
For O=C(Nc1nc2c(Cl)ccc(Cl)c2s1)C1CC1 the results were SR-BI DiI-HDL act inactive, SR-BI HDL uptake inactive, CDK5 p35 inh inactive, dFosB act-1 28 and dFosB act-2 inactive.
COc1ccc(-c2cc(C(=O)NCC3CCCO3)c3ccccc3n2)cc1 (stereo not drawn) was read as SR-BI DiI-HDL act inactive, SR-BI HDL uptake inactive, CDK5 p35 inh inactive and dFosB act-1 inactive.
FC(F)(F)c1ccccc1-n1c(-c2ccco2)n[nH]c1=S was read as SR-BI DiI-HDL act inactive, SR-BI HDL uptake inactive, CDK5 p35 inh inactive and dFosB act-1 inactive.
CCOC(=O)c1c(C)[nH]c2cc(Br)c(OC)cc12 was read as SR-BI DiI-HDL act inactive, SR-BI HDL uptake inactive, CDK5 p35 inh inactive, dFosB act-1 18 and dFosB act-2 inactive.
For CN(C(=O)COC(=O)c1ccccc1OCc1ccc(Cl)cc1)c1c(N)n(Cc2ccccc2)c(=O)[nH]c1=O the results were SR-BI DiI-HDL act inactive, SR-BI HDL uptake inactive, CDK5 p35 inh inactive, dFosB act-1 34 and dFosB act-2 inactive.
For CC(C)Oc1ccc(CNC(=O)Cn2c(=O)c3cccn3c3cccnc32)cc1 the results were SR-BI DiI-HDL act inactive, SR-BI HDL uptake inactive, CDK5 p35 inh inactive, dFosB act-1 29.5 and dFosB act-2 inactive.
For O=c1cc(CSc2nnnn2-c2ccccc2)nc(Nc2ccc(F)cc2)[nH]1 the results were SR-BI DiI-HDL act inactive, SR-BI HDL uptake inactive, CDK5 p35 inh inactive, dFosB act-1 26 and dFosB act-2 inactive.
`COCCSc1ccccc1C(=O)N1CCc2ccccc21` gave SR-BI DiI-HDL act inactive, SR-BI HDL uptake inactive, CDK5 p35 inh inactive and dFosB act-1 inactive.
`CC(C)(C)c1ccc(/C=C/C(=O)c2ccc(NC3=NCCCS3)cc2)cc1` gave SR-BI DiI-HDL act inactive, SR-BI HDL uptake inactive, CDK5 p35 inh inactive, dFosB act-1 31 and dFosB act-2 inactive.
For O=C(N/N=C/c1ccc([N+](=O)[O-])cc1)c1ccccc1OCc1ccccc1 the results were SR-BI DiI-HDL act inactive, SR-BI HDL uptake inactive, CDK5 p35 inh inactive and dFosB act-1 inactive.
`Cc1ccc2nc(NC(=O)c3ccc(Cl)s3)sc2c1` gave SR-BI DiI-HDL act inactive, SR-BI HDL uptake inactive, CDK5 p35 inh inactive, dFosB act-1 26 and dFosB act-2 inactive.
O=C(O)COc1ccccc1/C=N/NC(=O)c1cc(-c2ccc(Cl)cc2)nc2ccccc12 was read as CDK5 p35 inh inactive and dFosB act-1 inactive.
`COc1ccc2nc(NC(=O)C3CCCN(S(=O)(=O)c4cccc5nsnc45)C3)sc2c1` (stereo not drawn) gave SR-BI DiI-HDL act inactive, SR-BI HDL uptake inactive, CDK5 p35 inh inactive, dFosB act-1 25 and dFosB act-2 inactive.
CC(C)c1cccc(C(C)C)c1NC(=O)CCN1C(=O)NC2(CCCC2)C1=O was read as SR-BI DiI-HDL act inactive, SR-BI HDL uptake inactive, CDK5 p35 inh inactive and dFosB act-1 inactive.
Screening COc1ccccc1NC(=O)c1ccc2nc(-c3ccccc3)c(-c3ccccc3)nc2c1 returned SR-BI DiI-HDL act inactive, SR-BI HDL uptake inactive, CDK5 p35 inh inactive and dFosB act-1 inactive.
O=C(N/N=C/c1ccc(F)cc1)c1cc(-c2ccc3c(c2)OCO3)n[nH]1 was read as SR-BI DiI-HDL act inactive, SR-BI HDL uptake inactive, CDK5 p35 inh inactive, dFosB act-1 29 and dFosB act-2 inactive.
`CCN1/C(=C\C=C2\C(=O)N(c3ccccc3)C(=S)N2C)Sc2ccccc21` gave SR-BI DiI-HDL act inactive, SR-BI HDL uptake inconclusive, CDK5 p35 inh inactive, dFosB act-1 28 and dFosB act-2 inactive.
`COC(=O)Nc1ccc(S(=O)(=O)NNC(=O)c2c(O)c3ccccc3n(C)c2=O)cc1` gave SR-BI DiI-HDL act inactive, SR-BI HDL uptake inactive, CDK5 p35 inh inactive, dFosB act-1 41 and dFosB act-2 inactive.
Screening CC1(C)CC(=O)C(C2C3=C(CC(C)(C)CC3=O)Oc3c(Br)cc(Br)cc32)=C(O)C1 (stereo not drawn) returned SR-BI DiI-HDL act inactive, SR-BI HDL uptake inactive, CDK5 p35 inh inactive and dFosB act-1 inactive.
For O=C(Nc1ccc([N+](=O)[O-])cc1)Nc1ccc2c(c1)OCCO2 the results were SR-BI DiI-HDL act inactive, SR-BI HDL uptake inactive, CDK5 p35 inh inactive and dFosB act-1 inactive.
`COc1ccc(-c2c(C#N)c(N)nc(Sc3ccc(Cl)cc3)c2C#N)cc1` gave SR-BI DiI-HDL act inactive, SR-BI HDL uptake inactive, CDK5 p35 inh inactive, dFosB act-1 121 and dFosB act-2 inactive.
For CCN(CCN(C)C)C(=O)C1CCN(S(=O)(=O)c2c(C)noc2/C=C/c2ccccc2F)CC1 the results were SR-BI DiI-HDL act inactive, SR-BI HDL uptake inactive and dFosB act-1 inactive.
`CCOc1ccc(OCC)c(NC(=O)c2nnn(CC(=O)Nc3cc(C)cc(C)c3)c2N)c1` gave SR-BI DiI-HDL act inactive, SR-BI HDL uptake inactive, CDK5 p35 inh inactive, dFosB act-1 61 and dFosB act-2 inactive.
CNC(=O)c1nc(C)c(C2(C)CC(c3ccccc3)=NO2)s1 (stereo not drawn) was read as SR-BI DiI-HDL act inactive, SR-BI HDL uptake inactive, CDK5 p35 inh inactive and dFosB act-1 inactive.
Screening CN(c1ccccc1)c1nc(N)c([N+](=O)[O-])c(Nc2ccccc2)n1 returned SR-BI DiI-HDL act inactive, SR-BI HDL uptake inactive, CDK5 p35 inh inactive and dFosB act-1 inactive.
For COc1ccc(C(=O)NN(C)c2nc(-c3ccccc3)nnc2C(F)(F)F)cc1 the results were SR-BI DiI-HDL act inactive, SR-BI HDL uptake inactive, CDK5 p35 inh inactive, dFosB act-1 68 and dFosB act-2 inactive.
Screening CCC(=O)NC(=S)Nc1ccc(NC(=O)c2cc3ccccc3o2)c(OC)c1 returned SR-BI DiI-HDL act inactive, SR-BI HDL uptake inactive, CDK5 p35 inh inactive, dFosB act-1 66.9 and dFosB act-2 inactive.
